ChEMBL document CHEMBL3227968, “Synthesis and antitumor activity of water-soluble (2-chloroethyl)nitrosoureas” (1979)
Calls of active or inactive are those of the source. The rule behind the calls is not given here.

Columns and labels:
L1210 [1] = assay: Antitumor activity against mouse L1210 cells allografted in mouse assessed as tumor inhibition at 128 mg/kg, ip single dose relative to control; type: functional; conditions: route intraperitoneal
Summary of the method: (§1)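 L1210 leukemia, 10⁶ cells per mouse inoculated ip. Single ip dose given on day 1. Median survival time expressed as %T/C = (MST treated/MST control) × 100, with T/C > 125 counted as significant. Mice surviving at 30 days were recorded, six mice per treatment dose.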

L1210 [2] = assay: Antitumor activity against mouse L1210 cells allografted in mouse assessed as tumor inhibition at 64 mg/kg, ip single dose relative to control; type: functional; conditions: route intraperitoneal; summary of the method: as §1
L1210 [3] = assay: Antitumor activity against mouse L1210 cells allografted in mouse assessed as median survival time at 32 mg/kg, ip single dose relative to control; type: functional; conditions: route intraperitoneal; summary of the method: as §1
L1210 [4] = assay: Antitumor activity against mouse L1210 cells allografted in mouse assessed as tumor inhibition at 16 mg/kg, ip single dose relative to control; type: functional; conditions: route intraperitoneal; summary of the method: as §1
L1210 [5] = assay: Antitumor activity against mouse L1210 cells allografted in mouse assessed as tumor inhibition at 8 mg/kg, ip single dose relative to control; type: functional; conditions: route intraperitoneal; summary of the method: as §1
L1210 [6] = assay: Antitumor activity against mouse L1210 cells allografted in mouse assessed as tumor inhibition at 4 mg/kg, ip single dose relative to control; type: functional; conditions: route intraperitoneal; summary of the method: as §1
L1210 [7] = assay: Antitumor activity against mouse L1210 cells allografted in mouse assessed as tumor inhibition at 2 mg/kg, ip single dose relative to control; type: functional; conditions: route intraperitoneal; summary of the method: as §1
L1210 [8] = assay: Antitumor activity against mouse L1210 cells allografted in mouse assessed as tumor inhibition at 1 mg/kg, ip single dose relative to control; type: functional; conditions: route intraperitoneal; summary of the method: as §1
L1210 [9] = assay: Antitumor activity against mouse L1210 cells allografted in mouse assessed as mouse survival after 30 days at 128 mg/kg, ip single dose relative to control; type: functional, organism-based; parameters: dose 128 mg/kg
Summary of the method: (§2)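 L1210 leukemia, 10⁶ cells implanted ip per mouse. One ip dose given on day 1. Six mice per dose level. Survivors counted at day 30. Median survival time also recorded as %T/C = (MST treated/MST control) × 100, with T/C > 125 taken as significant.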

L1210 [10] = assay: Antitumor activity against mouse L1210 cells allografted in mouse assessed as mouse survival after 30 days at 16 mg/kg, ip single dose relative to control; type: functional, organism-based; parameters: dose 16 mg/kg; summary of the method: as §2
L1210 [11] = assay: Antitumor activity against mouse L1210 cells allografted in mouse assessed as mouse survival after 30 days at 8 mg/kg, ip single dose relative to control; type: functional, organism-based; parameters: dose 8 mg/kg; summary of the method: as §2
L1210 [12] = assay: Antitumor activity against mouse L1210 cells allografted in mouse assessed as mouse survival after 30 days at 4 mg/kg, ip single dose relative to control; type: functional, organism-based; parameters: dose 4 mg/kg; summary of the method: as §2
L1210 [13] = assay: Antitumor activity against mouse L1210 cells allografted in mouse assessed as mouse survival after 30 days at 2 mg/kg, ip single dose relative to control; type: functional, organism-based; parameters: dose 2 mg/kg; summary of the method: as §2
L1210 [14] = assay: Antitumor activity against mouse L1210 cells allografted in mouse assessed as mouse survival after 30 days at 1 mg/kg, ip single dose relative to control; type: functional, organism-based; parameters: dose 1 mg/kg; summary of the method: as §2
L1210 [15] = assay: Antitumor activity against mouse L1210 cells allografted in mouse assessed as mouse survival after 30 days at 32 mg/kg, ip single dose relative to control; type: functional, organism-based; parameters: dose 32 mg/kg; summary of the method: as §2
L1210 [16] = assay: Antitumor activity against mouse L1210 cells allografted in mouse assessed as mouse survival after 30 days at 2 mg/kg, ip qd for 8 days relative to control; type: functional, organism-based; parameters: dose 2 mg/kg
Summary of the method: (§3)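 L1210 leukemia, 10⁶ cells implanted ip per mouse. Dosing ip once daily for 8 days starting day 1, with solutions prepared fresh daily. Six mice per dose level. Survivors counted at day 30. Median survival time also recorded as %T/C = (MST treated/MST control) × 100, with T/C > 125 taken as significant.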

L1210 [17] = assay: Antitumor activity against mouse L1210 cells allografted in mouse assessed as mouse survival after 30 days at 1 mg/kg, ip qd for 8 days relative to control; type: functional, organism-based; parameters: dose 1 mg/kg; summary of the method: as §3
L1210 [18] = assay: Antitumor activity against mouse L1210 cells allografted in mouse assessed as mouse survival after 30 days at 0.5 mg/kg, ip qd for 8 days relative to control; type: functional, organism-based; parameters: dose 0.5 mg/kg; summary of the method: as §3
L1210 [19] = assay: Antitumor activity against mouse L1210 cells allografted in mouse assessed as mouse survival after 30 days at 0.25 mg/kg, ip qd for 8 days relative to control; type: functional, organism-based; parameters: dose 0.25 mg/kg; summary of the method: as §3
L1210 [20] = assay: Antitumor activity against mouse L1210 cells allografted in mouse assessed as median survival time at 32 mg/kg, ip qd for 8 days relative to control; type: functional; conditions: route intraperitoneal
Summary of the method: (§4)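 L1210 leukemia, 10⁶ cells per mouse implanted ip. Dosing ip once daily for 8 days from day 1, with solutions prepared fresh daily. Read-out: median survival time as %T/C = (MST treated/MST control) × 100, with T/C > 125 taken as significant inhibition. Survivors counted at 30 days, six mice per dose.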

L1210 [21] = assay: Antitumor activity against mouse L1210 cells allografted in mouse assessed as tumor inhibition at 16 mg/kg, ip qd for 8 days relative to control; type: functional; conditions: route intraperitoneal; summary of the method: as §4
L1210 [22] = assay: Antitumor activity against mouse L1210 cells allografted in mouse assessed as tumor inhibition at 8 mg/kg, ip qd for 8 days relative to control; type: functional; conditions: route intraperitoneal; summary of the method: as §4
L1210 [23] = assay: Antitumor activity against mouse L1210 cells allografted in mouse assessed as tumor inhibition at 4 mg/kg, ip qd for 8 days relative to control; type: functional; conditions: route intraperitoneal; summary of the method: as §4
L1210 [24] = assay: Antitumor activity against mouse L1210 cells allografted in mouse assessed as tumor inhibition at 2 mg/kg, ip qd for 8 days relative to control; type: functional; conditions: route intraperitoneal; summary of the method: as §4
L1210 [25] = assay: Antitumor activity against mouse L1210 cells allografted in mouse assessed as tumor inhibition at 1 mg/kg, ip qd for 8 days relative to control; type: functional; conditions: route intraperitoneal; summary of the method: as §4
L1210 [26] = assay: Antitumor activity against mouse L1210 cells allografted in mouse assessed as tumor inhibition at 0.5 mg/kg, ip qd for 8 days relative to control; type: functional; conditions: route intraperitoneal; summary of the method: as §4
L1210 [27] = assay: Antitumor activity against mouse L1210 cells allografted in mouse assessed as tumor inhibition at 0.25 mg/kg, ip qd for 8 days relative to control; type: functional; conditions: route intraperitoneal; summary of the method: as §4
L1210 [28] = assay: Antitumor activity against mouse L1210 cells allografted in mouse assessed as mouse survival after 30 days at 32 mg/kg, ip qd for 8 days relative to control; type: functional, organism-based; parameters: dose 32 mg/kg; summary of the method: as §3
L1210 [29] = assay: Antitumor activity against mouse L1210 cells allografted in mouse assessed as mouse survival after 30 days at 16 mg/kg, ip qd for 8 days relative to control; type: functional, organism-based; parameters: dose 16 mg/kg; summary of the method: as §3
L1210 [30] = assay: Antitumor activity against mouse L1210 cells allografted in mouse assessed as mouse survival after 30 days at 8 mg/kg, ip qd for 8 days relative to control; type: functional, organism-based; parameters: dose 8 mg/kg; summary of the method: as §3
L1210 [31] = assay: Antitumor activity against mouse L1210 cells allografted in mouse assessed as mouse survival after 30 days at 4 mg/kg, ip qd for 8 days relative to control; type: functional, organism-based; parameters: dose 4 mg/kg; summary of the method: as §3

| SMILES | T/C (L1210 [3]) [%] | T/C (L1210 [4]) [%] | T/C (L1210 [5]) [%] | T/C (L1210 [6]) [%] | T/C (L1210 [7]) [%] | Survival (L1210 [11]) | Survival (L1210 [12]) | Survival (L1210 [13]) | Survival (L1210 [16]) | Survival (L1210 [17]) | Survival (L1210 [18]) | Survival (L1210 [19]) | T/C (L1210 [20]) [%] | T/C (L1210 [21]) [%] | T/C (L1210 [22]) [%] | T/C (L1210 [23]) [%] | T/C (L1210 [24]) [%] | T/C (L1210 [25]) [%] | T/C (L1210 [26]) [%] | T/C (L1210 [27]) [%] | further results |
| --- | --- | --- | --- | --- | --- | --- | --- | --- | --- | --- | --- | --- | --- | --- | --- | --- | --- | --- | --- | --- | --- |
| O=NN(CCCl)C(=O)N[C@H]1[C@@H](O)[C@@H](O)[C@H](NC(=O)N(CCCl)N=O)[C@H](O)[C@@H]1O | >471 | >243 | 171 | 136 | 129 | inactive | inactive | inactive |  |  |  |  |  |  |  |  |  |  |  |  | T/C (L1210 [1]): 293%; T/C (L1210 [2]): 286%; T/C (L1210 [8]): 114%; Survival (L1210 [9]): inactive; Survival (L1210 [10]): inactive; Survival (L1210 [14]): inactive |
| O=NN(CCCl)C(=O)N[C@H]1[C@@H](O)[C@@H](O)[C@H](NC(=O)N(CCCl)N=O)[C@@H](O)[C@@H]1O | 136 | >471 | 214 | 171 | 150 | inactive | inactive | inactive |  |  |  |  |  |  |  |  |  |  |  |  | Survival (L1210 [15]): inactive |
| O=NN(CCCl)C(=O)N[C@H]1[C@H](O)[C@H](O)[C@H](O)[C@@H]1O |  |  |  |  |  |  |  |  | inactive | inactive | inactive | inactive | 186 | >471 | >471 | 250 | 143 | 114 | 114 | 107 | Survival (L1210 [28]): inactive; Survival (L1210 [29]): Active |
| O=NN(CCCl)C(=O)N[C@H]1[C@H](O)[C@H](O)[C@@H](O)[C@@H]1O |  |  |  |  |  |  |  |  | inactive | inactive | inactive | inactive | 171 | >471 | 243 | 207 | 221 | 157 | 114 | 144 | Survival (L1210 [28]): inactive; Survival (L1210 [30]): inactive |
| O=NN(CCCl)C(=O)N[C@H]1[C@H](O)[C@@H](O)[C@@H](O)[C@@H]1O |  |  |  |  |  |  |  |  | inactive | inactive | inactive | inactive | 143 | 171 | 336 | 229 | 171 | 114 | 107 | 100 | Survival (L1210 [28]): inactive; Survival (L1210 [29]): inactive; Survival (L1210 [31]): inactive |
| O=NN(CCCl)C(=O)NCCCl [CARMUSTINE] | >471 | 271 | 193 | 143 | 114 | inactive | inactive | inactive | inactive | inactive | inactive | inactive | 193 | >471 | 293 | 193 | 114 | 100 | 100 | 100 | Survival (L1210 [29]): Active; Survival (L1210 [30]): inactive; Survival (L1210 [31]): inactive |
| O=NN(CCCl)C(=O)N[C@@H]1[C@H](O)[C@H](NC(=O)N(CCCl)N=O)[C@@H](O)[C@H](O)[C@H]1O | 214 | 179 | 171 | 114 | 121 | inactive | inactive | inactive |  |  |  |  |  |  |  |  |  |  |  |  | T/C (L1210 [1]): 86%; T/C (L1210 [2]): 250%; T/C (L1210 [8]): 100%; Survival (L1210 [9]): inactive; Survival (L1210 [15]): inactive; Survival (L1210 [10]): inactive; Survival (L1210 [14]): inactive |
